According to ChEMBL document CHEMBL2429849, “Substrate-based fragment identification for the development of selective, nonpeptidic inhibitors of striatal-enriched protein tyrosine phosphatase” (J Med Chem, 2013):

Legend:
[1] = molecular target: T1, Tyrosine-protein phosphatase non-receptor type 5 (Homo sapiens, UniProt P54829); experiment: Inhibition of human STEP using pNPP as substrate after 5 mins by spectrophotometric plate reader analysis
T1 sequence (P54829 whole entry): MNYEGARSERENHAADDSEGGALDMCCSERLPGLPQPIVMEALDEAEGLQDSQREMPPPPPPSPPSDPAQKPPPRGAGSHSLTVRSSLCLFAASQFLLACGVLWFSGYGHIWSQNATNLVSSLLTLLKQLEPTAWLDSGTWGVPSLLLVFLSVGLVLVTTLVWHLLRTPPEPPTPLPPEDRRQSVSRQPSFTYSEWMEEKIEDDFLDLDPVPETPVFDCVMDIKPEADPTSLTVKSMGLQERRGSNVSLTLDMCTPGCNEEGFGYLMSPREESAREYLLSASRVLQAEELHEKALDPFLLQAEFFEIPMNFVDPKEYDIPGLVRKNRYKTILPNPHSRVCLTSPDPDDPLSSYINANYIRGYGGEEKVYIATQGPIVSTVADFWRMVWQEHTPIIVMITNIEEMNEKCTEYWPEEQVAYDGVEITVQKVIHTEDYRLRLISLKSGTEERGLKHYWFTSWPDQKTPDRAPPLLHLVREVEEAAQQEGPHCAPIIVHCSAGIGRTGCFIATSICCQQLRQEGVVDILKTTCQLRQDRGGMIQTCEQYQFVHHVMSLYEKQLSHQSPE

[2] = molecular target: T2, Tyrosine-protein phosphatase non-receptor type 2 (Homo sapiens, UniProt P17706); experiment: Inhibition of human TC-PTP using pNPP as substrate after 5 mins by spectrophotometric plate reader analysis
T2 sequence (P17706 whole entry): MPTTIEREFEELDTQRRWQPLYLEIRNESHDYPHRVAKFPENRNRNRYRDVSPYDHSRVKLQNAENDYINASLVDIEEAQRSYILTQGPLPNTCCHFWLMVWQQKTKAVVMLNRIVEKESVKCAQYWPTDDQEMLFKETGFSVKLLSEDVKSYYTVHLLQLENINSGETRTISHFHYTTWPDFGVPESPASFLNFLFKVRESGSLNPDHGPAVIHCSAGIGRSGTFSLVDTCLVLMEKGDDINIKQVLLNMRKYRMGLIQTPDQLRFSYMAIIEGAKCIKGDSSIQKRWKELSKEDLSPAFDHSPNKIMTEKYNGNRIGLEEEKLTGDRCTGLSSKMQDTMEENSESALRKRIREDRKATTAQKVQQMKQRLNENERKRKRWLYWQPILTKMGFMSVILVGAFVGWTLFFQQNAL
Summary of the method: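 Selectivity assay using the STEP Ki protocol. Enzyme was preincubated 5 min at 27 °C with two- or three-fold inhibitor serial dilutions in DMSO, in imidazole/NaCl buffer at pH 7.0 with 0.01% Triton X-100 and 5 mM DTT. Reaction started with pNPP (500 μM in assay), read continuously at 405 nm for 20 min. Ki came from nonlinear regression of substrate-velocity curves, using this enzyme's pNPP KM; at least duplicate.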

[3] = molecular target: T3, Receptor-type tyrosine-protein phosphatase C (Homo sapiens, UniProt P08575); experiment: Inhibition of human CD45 using pNPP as substrate after 5 mins by spectrophotometric plate reader analysis
T3 sequence (P08575 whole entry): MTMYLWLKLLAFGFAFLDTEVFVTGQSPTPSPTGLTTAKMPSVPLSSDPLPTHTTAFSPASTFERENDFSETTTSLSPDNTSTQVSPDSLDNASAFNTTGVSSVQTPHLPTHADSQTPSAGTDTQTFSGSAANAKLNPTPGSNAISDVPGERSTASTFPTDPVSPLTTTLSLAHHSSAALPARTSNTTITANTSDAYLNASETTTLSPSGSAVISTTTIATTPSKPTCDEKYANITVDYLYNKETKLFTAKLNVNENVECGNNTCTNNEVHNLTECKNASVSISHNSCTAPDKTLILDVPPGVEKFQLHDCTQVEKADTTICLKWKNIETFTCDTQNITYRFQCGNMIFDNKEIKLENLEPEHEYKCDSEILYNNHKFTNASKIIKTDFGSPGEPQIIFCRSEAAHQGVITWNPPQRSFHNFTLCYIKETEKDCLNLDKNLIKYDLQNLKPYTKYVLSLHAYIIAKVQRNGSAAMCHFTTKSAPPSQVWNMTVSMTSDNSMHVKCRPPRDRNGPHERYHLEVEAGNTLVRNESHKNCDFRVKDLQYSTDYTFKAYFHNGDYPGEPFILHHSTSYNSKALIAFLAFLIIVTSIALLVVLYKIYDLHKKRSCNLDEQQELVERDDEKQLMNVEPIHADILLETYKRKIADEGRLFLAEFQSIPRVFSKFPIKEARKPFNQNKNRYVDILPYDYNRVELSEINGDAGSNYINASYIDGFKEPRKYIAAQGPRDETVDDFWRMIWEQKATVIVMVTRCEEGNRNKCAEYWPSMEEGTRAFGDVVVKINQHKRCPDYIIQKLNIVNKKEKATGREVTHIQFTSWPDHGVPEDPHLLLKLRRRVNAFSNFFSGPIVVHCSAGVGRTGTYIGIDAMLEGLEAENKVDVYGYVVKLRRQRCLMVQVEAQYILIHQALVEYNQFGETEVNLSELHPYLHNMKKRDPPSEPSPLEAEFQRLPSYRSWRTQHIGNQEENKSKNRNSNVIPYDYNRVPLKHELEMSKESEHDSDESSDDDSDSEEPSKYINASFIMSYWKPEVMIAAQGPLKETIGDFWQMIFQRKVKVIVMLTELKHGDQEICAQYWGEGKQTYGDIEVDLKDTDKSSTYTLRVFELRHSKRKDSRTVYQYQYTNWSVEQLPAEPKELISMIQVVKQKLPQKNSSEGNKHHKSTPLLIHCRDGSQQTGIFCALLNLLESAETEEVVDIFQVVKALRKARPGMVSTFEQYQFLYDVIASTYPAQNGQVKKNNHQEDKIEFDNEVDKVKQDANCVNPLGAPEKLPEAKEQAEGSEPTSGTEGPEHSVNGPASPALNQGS
Summary of the method: (§1)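 Enzyme preincubated 5 min at 27 °C with serially diluted inhibitor (from DMSO) in imidazole/NaCl buffer pH 7.0 with 0.01% Triton X-100 and 5 mM DTT. Started with pNPP (500 μM in assay) and read at 405 nm for 20 min. The pNPP KM was measured for each enzyme. Ki from nonlinear regression of substrate–velocity curves at several inhibitor levels; at least duplicate.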

[4] = molecular target: Receptor-type tyrosine-protein phosphatase F (Homo sapiens, UniProt P10586); experiment: Inhibition of human LAR using pNPP as substrate after 5 mins by spectrophotometric plate reader analysis; summary of the method: as §1
Chain of Receptor-type tyrosine-protein phosphatase F (P10586 whole entry): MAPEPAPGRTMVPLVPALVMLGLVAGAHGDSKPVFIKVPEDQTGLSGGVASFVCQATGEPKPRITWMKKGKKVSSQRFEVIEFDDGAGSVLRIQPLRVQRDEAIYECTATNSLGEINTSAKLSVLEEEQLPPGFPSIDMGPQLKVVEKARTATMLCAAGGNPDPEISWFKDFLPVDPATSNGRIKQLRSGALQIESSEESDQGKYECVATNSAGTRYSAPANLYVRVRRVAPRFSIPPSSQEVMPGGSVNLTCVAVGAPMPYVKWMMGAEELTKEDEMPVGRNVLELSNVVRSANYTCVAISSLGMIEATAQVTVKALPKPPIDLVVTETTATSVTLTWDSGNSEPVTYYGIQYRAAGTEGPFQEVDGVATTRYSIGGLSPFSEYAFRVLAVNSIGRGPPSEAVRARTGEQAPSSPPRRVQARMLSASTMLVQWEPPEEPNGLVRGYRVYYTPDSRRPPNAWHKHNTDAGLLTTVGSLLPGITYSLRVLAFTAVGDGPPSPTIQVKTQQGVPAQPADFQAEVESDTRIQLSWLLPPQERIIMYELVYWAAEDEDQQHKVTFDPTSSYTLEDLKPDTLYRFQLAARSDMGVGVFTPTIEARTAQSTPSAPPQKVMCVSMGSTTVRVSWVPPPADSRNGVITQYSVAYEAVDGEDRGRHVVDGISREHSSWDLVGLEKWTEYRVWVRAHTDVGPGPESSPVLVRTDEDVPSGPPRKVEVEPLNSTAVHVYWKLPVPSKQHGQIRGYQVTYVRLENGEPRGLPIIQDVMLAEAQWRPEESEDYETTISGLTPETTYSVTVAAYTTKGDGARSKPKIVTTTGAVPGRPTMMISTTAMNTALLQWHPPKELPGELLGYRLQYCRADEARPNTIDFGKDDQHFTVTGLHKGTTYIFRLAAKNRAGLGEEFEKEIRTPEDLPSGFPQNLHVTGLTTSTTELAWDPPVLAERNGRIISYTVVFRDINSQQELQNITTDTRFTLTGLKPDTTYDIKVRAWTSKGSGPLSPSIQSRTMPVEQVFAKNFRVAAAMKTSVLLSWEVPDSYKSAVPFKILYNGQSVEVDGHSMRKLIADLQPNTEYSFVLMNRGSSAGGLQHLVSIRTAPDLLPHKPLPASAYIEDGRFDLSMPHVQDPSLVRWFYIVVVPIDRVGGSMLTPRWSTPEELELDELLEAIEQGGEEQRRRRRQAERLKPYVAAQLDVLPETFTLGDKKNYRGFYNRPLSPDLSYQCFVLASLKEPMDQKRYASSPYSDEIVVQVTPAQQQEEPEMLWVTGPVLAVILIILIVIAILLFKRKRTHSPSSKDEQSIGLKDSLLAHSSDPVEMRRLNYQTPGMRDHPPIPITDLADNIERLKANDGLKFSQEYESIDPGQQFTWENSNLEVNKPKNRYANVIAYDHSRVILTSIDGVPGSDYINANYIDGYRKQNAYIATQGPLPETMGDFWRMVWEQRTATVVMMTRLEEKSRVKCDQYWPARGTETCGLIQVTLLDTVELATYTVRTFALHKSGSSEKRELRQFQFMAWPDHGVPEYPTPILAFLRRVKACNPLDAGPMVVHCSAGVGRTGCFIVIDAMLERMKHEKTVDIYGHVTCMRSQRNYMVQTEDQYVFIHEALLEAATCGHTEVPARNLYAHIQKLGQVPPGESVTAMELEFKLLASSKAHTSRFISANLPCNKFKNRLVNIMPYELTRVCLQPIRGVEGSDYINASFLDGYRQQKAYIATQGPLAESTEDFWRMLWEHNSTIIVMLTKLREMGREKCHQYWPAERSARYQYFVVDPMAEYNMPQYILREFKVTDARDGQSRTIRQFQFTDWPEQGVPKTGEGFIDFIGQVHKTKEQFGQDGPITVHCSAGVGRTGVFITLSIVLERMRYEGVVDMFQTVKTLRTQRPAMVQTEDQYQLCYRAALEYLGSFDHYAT

[5] = molecular target: T4, Dual specificity protein phosphatase 10 (Homo sapiens, UniProt Q9Y6W6); experiment: Inhibition of human MKP5 using DiFMUP as substrate after 5 mins by spectrophotometric plate reader analysis
T4 sequence (Q9Y6W6 whole entry): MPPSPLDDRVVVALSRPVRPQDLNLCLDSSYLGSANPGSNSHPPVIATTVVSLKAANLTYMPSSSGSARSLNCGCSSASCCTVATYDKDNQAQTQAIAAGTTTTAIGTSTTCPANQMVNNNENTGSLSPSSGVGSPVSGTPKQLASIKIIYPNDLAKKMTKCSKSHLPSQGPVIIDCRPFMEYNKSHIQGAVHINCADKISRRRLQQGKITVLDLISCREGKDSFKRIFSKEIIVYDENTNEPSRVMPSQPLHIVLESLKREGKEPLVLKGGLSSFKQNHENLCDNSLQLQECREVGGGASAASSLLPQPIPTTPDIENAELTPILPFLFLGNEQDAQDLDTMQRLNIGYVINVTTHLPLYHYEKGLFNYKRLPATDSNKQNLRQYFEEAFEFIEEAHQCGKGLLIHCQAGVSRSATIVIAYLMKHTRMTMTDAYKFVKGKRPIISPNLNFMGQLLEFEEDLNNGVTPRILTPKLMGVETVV
Summary of the method: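 The […] substrate was DiFMUP. Buffer was Tris-HCl pH 8.0 with Triton X-100 and 5 mM DTT. Inhibitor was preincubated with enzyme for 5 min at 27 °C before adding substrate. Ki from nonlinear regression of initial-rate substrate–velocity data at several inhibitor concentrations; at least duplicate.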

[6] = species on record: Homo sapiens; experiment: Selectivity ratio of Ki for human TC-PTP to Ki for human STEP
Summary of the method: (§2)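 STEP, CD45, LAR and TC-PTP used pNPP (500 μM) in imidazole/NaCl pH 7.0 with Triton X-100, read at 405 nm for 20 min. MKP5 used DiFMUP in Tris-HCl pH 8.0. The enzyme's own pNPP KM was used in analysis; ratio of the Ki values.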

[7] = species on record: Homo sapiens; experiment: Selectivity ratio of Ki for human CD45 to Ki for human STEP; summary of the method: as §2
[8] = species on record: Homo sapiens; experiment: Selectivity ratio of Ki for human LAR to Ki for human STEP; summary of the method: as §2
[9] = species on record: Homo sapiens; experiment: Selectivity ratio of Ki for human MKP5 to Ki for human STEP; summary of the method: as §2
[10] = substrate: CC(C)(C)CC(C)(C)c1ccc(OP(=O)(O)O)cc1; experiment: (§3) Activity at human STEP measured for 20 mins by spectrophotometric plate reader analysis
Summary of the method: (§4)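 Substrate KM by coupled assay: STEP 100 nM with MESG 400 μM, PNP 1 U/mL, 5 mM DTT in imidazole/NaCl buffer with Triton X-100, pH 7.0; preincubated 3 min at 27 °C, then started with substrate (about 0–3.00 mM in assay, from DMSO). Followed 20 min at 360 nm, 27 °C; KM from Michaelis–Menten fit of initial rates.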

[11] = substrate: CC(Cc1ccccc1)c1ccc(OP(=O)(O)O)cc1; experiment: as §3; summary of the method: as §4
[12] = substrate: COC(=O)[C@H](Cc1ccc(OP(=O)(O)O)cc1)NC(C)=O; experiment: as §3; summary of the method: as §4
[13] = substrate: O=C(Cc1ccc(OP(=O)(O)O)cc1)Nc1ccccc1; experiment: as §3; summary of the method: as §4
[14] = substrate: O=C(Oc1cccc(OP(=O)(O)O)c1)c1ccccc1; experiment: as §3; summary of the method: as §4
[15] = substrate: O=P(O)(O)Oc1ccc(-c2ccccc2)cc1; experiment: as §3; summary of the method: as §4
[16] = substrate: O=P(O)(O)Oc1cccc(-c2ccccc2)c1; experiment: as §3; summary of the method: as §4
[17] = substrate: O=P(O)(O)Oc1cccc(Nc2ccccc2)c1; experiment: as §3; summary of the method: as §4
[18] = substrate: O=P(O)(O)Oc1ccccc1; experiment: as §3; summary of the method: as §4
[19] = substrate: O=[N+]([O-])c1ccc(OP(=O)(O)O)cc1; experiment: as §3; summary of the method: as §4

With `O=P(O)(O)[C@@H](O)c1ccc(-c2cccc([C@@H](O)c3ccc(Cl)c(Cl)c3)c2)cc1` the Ki [1] was 88 µM.

For `CS(=O)(=O)Nc1cccc(-c2ccc(C(F)(F)P(=O)(O)O)cc2)c1`, the Ki [1] was 113 µM.

Work on `O=P(O)(O)C(F)(F)c1cccc(-c2cccc(C3CCCCC3)c2O)c1` yielded a Ki [2] of 71 µM, a Ki [1] of 20 µM and a Ki [3] greater than 500 µM. It also gave a Ki [4] greater than 900 µM, a Ki [5] of 150 µM and a Ratio Ki [6] of 3.6. The Ratio Ki [7] was greater than 25, the Ratio Ki [8] was greater than 45 and the Ratio Ki [9] was 7.5.

Molecule `O=P(O)(O)C(F)(F)c1ccc(-c2cccc(Nc3ccccc3)c2)cc1` has a Ki [1] of 112 µM.

For `O=P(O)(O)C(F)(F)c1cccc(-c2ccccc2)c1`, the Ki [1] was 337 µM.

Work on `O=P(O)(O)C(F)(F)c1ccc(-c2ccccc2)cc1` yielded a Ki [1] of 120 µM.

Work on `CS(=O)(=O)Nc1ccccc1-c1ccc(C(F)(F)P(=O)(O)O)cc1` yielded a Ki [1] of 673 µM.

`O=P(O)(O)[C@@H](O)c1ccc(-c2cccc([C@H](O)c3ccc(Cl)c(Cl)c3)c2)cc1` showed a Ki [1] of 93 µM.

B1: Tyrosine-protein phosphatase non-receptor type 5 (Homo sapiens), P54829 (protein)
chain: MNYEGARSERENHAADDSEGGALDMCCSERLPGLPQPIVMEALDEAEGLQDSQREMPPPPPPSPPSDPAQKPPPRGAGSHSLTVRSSLCLFAASQFLLACGVLWFSGYGHIWSQNATNLVSSLLTLLKQLEPTAWLDSGTWGVPSLLLVFLSVGLVLVTTLVWHLLRTPPEPPTPLPPEDRRQSVSRQPSFTYSEWMEEKIEDDFLDLDPVPETPVFDCVMDIKPEADPTSLTVKSMGLQERRGSNVSLTLDMCTPGCNEEGFGYLMSPREESAREYLLSASRVLQAEELHEKALDPFLLQAEFFEIPMNFVDPKEYDIPGLVRKNRYKTILPNPHSRVCLTSPDPDDPLSSYINANYIRGYGGEEKVYIATQGPIVSTVADFWRMVWQEHTPIIVMITNIEEMNEKCTEYWPEEQVAYDGVEITVQKVIHTEDYRLRLISLKSGTEERGLKHYWFTSWPDQKTPDRAPPLLHLVREVEEAAQQEGPHCAPIIVHCSAGIGRTGCFIATSICCQQLRQEGVVDILKTTCQLRQDRGGMIQTCEQYQFVHHVMSLYEKQLSHQSPE
B1 was tested, and the Km [10] was 260 µM, the Km [11] was 128 µM and the Km [12] was 378 µM. For the same molecule, the Km [13] was 133 µM, the Km [14] was 327 µM and the Km [15] was 169 µM. The Km [16] was 277 µM, the Km [17] was 650 µM and the Km [18] was 2730 µM. For the same molecule, the Km [19] was 745 µM.
